Experimental data reported in ChEMBL document CHEMBL4002602, “Design, Synthesis of Novel, Potent, Selective, Orally Bioavailable Adenosine A2A Receptor Antagonists and Their Biological Evaluation” (J Med Chem, 2017).
Activity calls are given as the source filed them. The rule behind the calls is not given here.

Experiments:
[1] = target: T1, Adenosine receptor A1 (Homo sapiens) (UniProt P30542); experiment: Antagonist activity at human adenosine A1 receptor expressed in HEK293 cell membranes assessed as decrease in CPA/forskolin-induced cAMP level at 10 uM pretreated for 15 mins followed by agonist addition for 15 mins and subsequent forskolin stimulation measured after 30 mins; assay type: functional, cell-based
T1 sequence (whole entry): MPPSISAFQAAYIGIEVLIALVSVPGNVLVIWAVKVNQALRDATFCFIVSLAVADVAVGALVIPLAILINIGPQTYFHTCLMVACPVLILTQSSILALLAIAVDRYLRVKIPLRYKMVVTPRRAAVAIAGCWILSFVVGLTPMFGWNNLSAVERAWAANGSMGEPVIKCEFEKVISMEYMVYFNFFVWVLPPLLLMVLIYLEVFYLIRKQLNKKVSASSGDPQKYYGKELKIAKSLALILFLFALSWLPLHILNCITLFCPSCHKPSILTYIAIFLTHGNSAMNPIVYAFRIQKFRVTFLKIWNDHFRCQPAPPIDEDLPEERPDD
Procedure, shortened: (§1)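 Whole HEK-A1 cells were seeded overnight and then pretreated with 1 U/ml ADA for 90 min at 37 °C and 5% CO2. Compound was added for 15 min, then 1 nM CPA for 15 min, then forskolin for 30 min, at room temperature in incomplete DMEM with ADA and 20 μM rolipram. cAMP was read by HTRF (620/665 nm). Compounds ran at 12 concentrations in triplicate, with 10 or 30 μM as the top concentration.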

[2] = target: T2, Adenosine receptor A2b (Homo sapiens) (UniProt P29275); experiment: Antagonist activity at human adenosine A2B receptor expressed in HEK293 cell membranes assessed as decrease in NECA/forskolin-induced cAMP level at 10 uM pretreated for 15 mins followed by agonist addition for 15 mins and subsequent forskolin stimulation measured after 30 mins; assay type: functional, cell-based
T2 sequence (whole entry): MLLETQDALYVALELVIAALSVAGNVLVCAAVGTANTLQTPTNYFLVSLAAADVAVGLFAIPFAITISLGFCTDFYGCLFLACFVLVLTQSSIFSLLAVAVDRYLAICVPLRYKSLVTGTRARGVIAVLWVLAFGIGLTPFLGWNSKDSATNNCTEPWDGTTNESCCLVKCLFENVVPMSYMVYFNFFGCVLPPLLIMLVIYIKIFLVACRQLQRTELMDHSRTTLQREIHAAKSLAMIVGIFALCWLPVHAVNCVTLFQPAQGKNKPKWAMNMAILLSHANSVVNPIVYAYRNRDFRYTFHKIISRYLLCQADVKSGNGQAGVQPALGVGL
Procedure, shortened: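 Whole HEK-A2B cells were seeded overnight and then pretreated with 1 U/ml ADA for 90 min at 37 °C and 5% CO2. Compound was added for 15 min, then 70 nM NECA for 15 min, at room temperature with mixing in incomplete DMEM with ADA. cAMP was read by HTRF (620/665 nm). Compounds ran at 12 concentrations in triplicate, with 10 μM as the highest tested concentration.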

hERG (KCNH2) = hERG (KCNH2) (Homo sapiens, UniProt Q12809); experiment: Inhibition of [3H]-astemizole binding to human ERG at 3 uM after 2 hrs by liquid scintillation counting method relative to control; conditions: probe [3H]-astemizole
CYP1A2 = CYP1A2 (Homo sapiens, UniProt P05177); experiment: Inhibition of CYP1A2 in human liver microsomes at 5 to 25 uM using phenacetin as substrate preincubated for 5 mins with substrate followed by NADPH addition measured after 10 mins by LC-MS/MS analysis; assay type: ADME; conditions: human liver microsomes, probe phenacetin
[3] = target: T3, Adenosine receptor A3 (Homo sapiens) (UniProt P0DMS8); experiment: Displacement of [3H]-HEMADO from human adenosine A3 receptor expressed in HEK293 cell membranes at 30 uM measured after 90 mins
T3 sequence (whole entry): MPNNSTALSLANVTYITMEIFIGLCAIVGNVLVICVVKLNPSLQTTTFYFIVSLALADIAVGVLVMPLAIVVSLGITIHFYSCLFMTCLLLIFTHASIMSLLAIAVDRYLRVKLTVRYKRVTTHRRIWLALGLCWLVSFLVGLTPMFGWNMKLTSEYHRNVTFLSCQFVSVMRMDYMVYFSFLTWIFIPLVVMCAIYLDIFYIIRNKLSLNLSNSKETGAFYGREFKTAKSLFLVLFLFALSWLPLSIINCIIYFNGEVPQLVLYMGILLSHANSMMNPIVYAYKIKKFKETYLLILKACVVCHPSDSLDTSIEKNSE

[4] = target: T1, Adenosine receptor A1 (Homo sapiens); experiment: Antagonist activity at human adenosine A1 receptor expressed in HEK293 cell membranes assessed as decrease in CPA/forskolin-induced cAMP level at 30 uM pretreated for 15 mins followed by agonist addition for 15 mins and subsequent forskolin stimulation measured after 30 mins; assay type: functional, cell-based; procedure, shortened: as §1
[5] = Apparent permeability across apical to basolateral side in human Caco2 cells at 5 uM after 90 mins; assay type: ADME, cell-based; conditions: Caco-2
[6] = Protein binding in rat serum at 1 uM after 6 hrs by HT dialysis method; assay type: ADME, cell-free; conditions: read-out: PB (converted)
Rattus norvegicus [7] = experiment: Clearance in Wistar rat at 3 mg/kg, iv by LC/MS/MS analysis relative to hepatic blood flow; assay type: ADME, organism-based; conditions: in vivo
CYP2C9 = CYP2C9 (Homo sapiens, UniProt P11712); experiment: Inhibition of CYP2C9 in human liver microsomes at 5 to 25 uM using diclofenac as substrate preincubated for 5 mins with substrate followed by NADPH addition measured after 10 mins by LC-MS/MS analysis; assay type: ADME; conditions: human liver microsomes, probe diclofenac
CYP2C19 = CYP2C19 (Homo sapiens, UniProt P33261); experiment: Inhibition of CYP2C19 in human liver microsomes at 5 to 25 uM using (S)mephenytoin as substrate preincubated for 5 mins with substrate followed by NADPH addition measured after 40 mins by LC-MS/MS analysis; assay type: ADME; conditions: human liver microsomes, probe (S)-mephenytoin
Rattus norvegicus [8] = experiment: Neuroprotective activity in po dosed 6-OHDA-lesioned Wistar rat model of parkinson disease assessed as increase in L-DOPA induced contralateral rotations pretreated for 30 mins followed by benserazide addition and subsequent L-DOPA stimulation for 30 mins measured at 60 mins post dose; assay type: functional, organism-based
Procedure, shortened: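 Male Wistar rats (295–305 g) anesthetized with ketamine/xylazine and given desipramine 10 mg/kg i.p. 30 min before 6-OHDA lesioning. At two weeks, rats were screened with apomorphine 0.05 mg/kg i.p. and kept only if they made ≥100 rotations in 1 h. Compound (30 or 100 mg/kg p.o., in 1% Tween 80/0.5% MC) was given 30 min before benserazide. L-DOPA 4 mg/kg i.p. followed 30 min later. Contralateral rotations counted over 2 h; one-way ANOVA with Dunnett's test.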

[9] = Ratio of AUC (0 to t) in Wistar rat brain to AUC (0 to t) in Wistar rat plasma at 10 mg/kg administered through oral gavage by LC/MS/MS analysis; assay type: ADME, organism-based; conditions: brain and plasma, read-out: Ratio AUC
Procedure, shortened: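 Male Wistar rats (230 ± 15 g), fasted overnight, water ad libitum; single oral dose of 10 mg/kg as suspension in 1% Tween 80/0.5% NaCMC, n=4. Blood and brain collected by discrete sampling at 0.5, 2, 4 and 8 h post dose. Brain washed in PBS and homogenised, plasma and homogenate precipitated with acetonitrile plus internal standard, LC/MS/MS; AUC0-t from non-compartmental analysis.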

[10] = Metabolic stability in rat hepatocytes at 1 uM after 3 to 30 mins by LC-MS/MS analysis; assay type: ADME, cell-based, Hepatocyte

Sequence of CYP1A2 (P05177 whole entry): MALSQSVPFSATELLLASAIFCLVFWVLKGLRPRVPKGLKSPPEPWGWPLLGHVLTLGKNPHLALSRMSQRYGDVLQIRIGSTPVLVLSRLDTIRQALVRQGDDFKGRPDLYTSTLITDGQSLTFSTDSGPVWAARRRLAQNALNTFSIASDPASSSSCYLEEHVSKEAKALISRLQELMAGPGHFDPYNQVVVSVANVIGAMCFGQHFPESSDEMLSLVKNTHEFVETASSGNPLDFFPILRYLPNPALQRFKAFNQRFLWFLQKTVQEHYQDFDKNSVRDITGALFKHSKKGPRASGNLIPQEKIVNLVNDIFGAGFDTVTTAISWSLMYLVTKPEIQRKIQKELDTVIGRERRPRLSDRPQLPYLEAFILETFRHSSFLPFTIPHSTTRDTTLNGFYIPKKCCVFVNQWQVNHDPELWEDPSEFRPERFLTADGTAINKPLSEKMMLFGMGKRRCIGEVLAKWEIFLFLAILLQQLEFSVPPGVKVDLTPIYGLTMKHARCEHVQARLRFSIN
Sequence of CYP2C19 (P33261 whole entry): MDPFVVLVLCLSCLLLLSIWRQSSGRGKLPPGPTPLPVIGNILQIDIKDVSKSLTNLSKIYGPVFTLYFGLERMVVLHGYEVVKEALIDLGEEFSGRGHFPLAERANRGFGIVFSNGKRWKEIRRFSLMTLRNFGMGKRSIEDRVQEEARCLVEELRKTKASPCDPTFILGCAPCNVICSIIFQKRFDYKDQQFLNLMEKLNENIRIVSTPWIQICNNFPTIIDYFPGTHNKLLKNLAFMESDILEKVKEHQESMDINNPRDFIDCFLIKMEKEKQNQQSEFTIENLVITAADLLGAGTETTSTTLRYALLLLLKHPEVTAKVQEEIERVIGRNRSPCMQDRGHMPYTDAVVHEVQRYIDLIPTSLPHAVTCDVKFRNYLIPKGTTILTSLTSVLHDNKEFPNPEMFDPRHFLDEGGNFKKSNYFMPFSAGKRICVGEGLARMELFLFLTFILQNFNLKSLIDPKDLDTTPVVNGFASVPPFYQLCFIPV
Sequence of CYP2C9 (P11712 whole entry): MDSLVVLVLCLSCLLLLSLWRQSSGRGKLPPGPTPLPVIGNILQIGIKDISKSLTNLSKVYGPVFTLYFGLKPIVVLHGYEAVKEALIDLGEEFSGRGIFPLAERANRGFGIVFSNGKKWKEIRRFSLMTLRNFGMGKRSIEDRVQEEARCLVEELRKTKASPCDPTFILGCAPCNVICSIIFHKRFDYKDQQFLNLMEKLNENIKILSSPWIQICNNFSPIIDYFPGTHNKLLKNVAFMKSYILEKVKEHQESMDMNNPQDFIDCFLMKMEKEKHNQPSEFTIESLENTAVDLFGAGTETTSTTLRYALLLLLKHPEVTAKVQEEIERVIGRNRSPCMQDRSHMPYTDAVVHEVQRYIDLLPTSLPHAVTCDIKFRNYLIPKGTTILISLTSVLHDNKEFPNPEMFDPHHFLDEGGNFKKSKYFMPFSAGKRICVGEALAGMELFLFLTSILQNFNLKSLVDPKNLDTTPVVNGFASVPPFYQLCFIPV
Sequence of hERG (KCNH2) (Q12809 whole entry): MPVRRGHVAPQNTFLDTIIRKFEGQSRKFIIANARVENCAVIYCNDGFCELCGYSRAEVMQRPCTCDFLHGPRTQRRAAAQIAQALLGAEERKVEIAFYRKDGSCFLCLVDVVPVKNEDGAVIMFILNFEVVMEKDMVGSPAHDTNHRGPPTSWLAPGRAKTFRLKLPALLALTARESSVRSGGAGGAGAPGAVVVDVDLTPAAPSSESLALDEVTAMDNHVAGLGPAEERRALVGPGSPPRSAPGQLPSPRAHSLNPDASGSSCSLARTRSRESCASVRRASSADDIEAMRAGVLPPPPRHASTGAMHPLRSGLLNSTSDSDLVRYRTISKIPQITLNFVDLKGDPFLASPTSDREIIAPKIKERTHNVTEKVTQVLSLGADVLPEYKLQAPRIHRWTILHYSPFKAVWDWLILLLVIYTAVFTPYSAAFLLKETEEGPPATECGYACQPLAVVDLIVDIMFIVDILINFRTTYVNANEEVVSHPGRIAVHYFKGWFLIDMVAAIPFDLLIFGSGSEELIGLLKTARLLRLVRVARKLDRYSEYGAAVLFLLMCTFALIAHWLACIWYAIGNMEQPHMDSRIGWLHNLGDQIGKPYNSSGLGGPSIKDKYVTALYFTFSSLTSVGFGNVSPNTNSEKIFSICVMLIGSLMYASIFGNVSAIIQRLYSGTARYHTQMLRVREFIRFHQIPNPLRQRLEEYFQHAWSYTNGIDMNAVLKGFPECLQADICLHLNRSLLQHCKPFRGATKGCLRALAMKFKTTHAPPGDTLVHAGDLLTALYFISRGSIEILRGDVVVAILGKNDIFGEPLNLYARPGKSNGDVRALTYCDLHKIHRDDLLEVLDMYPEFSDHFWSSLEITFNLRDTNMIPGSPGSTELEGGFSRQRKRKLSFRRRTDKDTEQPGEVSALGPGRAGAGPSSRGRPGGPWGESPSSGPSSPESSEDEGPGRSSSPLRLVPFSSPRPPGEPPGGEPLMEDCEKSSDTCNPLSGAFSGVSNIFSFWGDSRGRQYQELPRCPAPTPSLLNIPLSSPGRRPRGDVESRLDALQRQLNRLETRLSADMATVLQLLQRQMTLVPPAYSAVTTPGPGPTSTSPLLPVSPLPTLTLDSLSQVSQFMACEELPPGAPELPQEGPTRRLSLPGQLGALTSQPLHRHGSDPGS

With `COc1ccc(N2CCOCC2)c2sc(NC(=O)C(C)(C)Oc3ccc(F)c(F)c3)nc12` the Activity [1] was “inactive”, the Activity [2] was “inactive” and the inhibition at 2 h, 3 µM (hERG (KCNH2)) was under 5%.
With `COc1ccc(N2CCOCC2)c2sc(NC(=O)C(C)(C)Oc3ccc(F)cc3)nc12` the Activity [2] was “inactive” and the inhibition at 2 h, 3 µM (hERG (KCNH2)) was under 5%.
For `COc1ccc(N2CCOCC2)c2sc(NC(=O)C3(C)CCC(C)(O)CC3)nc12` (stereo not given), the IC50 at 10 min (CYP1A2) was over 25 µM, the Activity [3] was “inactive” and the Activity [4] was “inactive”. For the same compound, the Papp A→B at 1.5 h, 5 µM [5] was 12.2 ×10⁻⁶ cm/s, the fraction unbound at 6 h, 1 µM [6] was 0.13 and the clearance (Rattus norvegicus [7]) was 60 to 65%. It also gave an IC50 at 10 min (CYP2C9) of over 25 µM and an IC50 at 40 min (CYP2C19) of over 25 µM.
In the case of `CCN(CC)C1CCC(C)(C(=O)Nc2nc3c(OC)ccc(N4CCOCC4)c3s2)CC1` (stereo not given), the IC50 at 10 min (CYP1A2) is reported as over 50 µM, the Activity [3] is reported as “inactive” and the Activity [4] is reported as “inactive”. It also gave a Papp A→B at 1.5 h, 5 µM [5] of 3.7 ×10⁻⁶ cm/s, a fraction unbound at 6 h, 1 µM [6] of 0.24 and a clearance (Rattus norvegicus [7]) of 60 to 65%. For the same compound, the Activity (Rattus norvegicus [8]) was “Dose-dependent effect”, the IC50 at 10 min (CYP2C9) was over 50 µM and the IC50 at 40 min (CYP2C19) was over 50 µM. The Kp [9] was 0.25.
For `COc1cnc(N2CCOCC2)c2sc(NC(=O)C(C)(C)Oc3ccc(F)cc3)nc12`, the Activity [1] was “inactive” and the Stability [10] was “Stable”.
